For series [1], the system named is DU-145. Put plainly: Antiproliferative activity against human DU145 cells assessed as growth inhibition at 0.5 ug/mL after 48 hrs by MTT assay relative to control. Format: functional. The following applies: for inhibition of growth at 0.5 µg/mL: DU-145, 48 h, read-out: GI. The procedure, abridged:
(§1)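 DU-145 cells grown in DMEM with 10% heat-inactivated FBS and streptomycin/penicillin at 37 °C, 5% CO2. Cells seeded at 5×10³/well and left to attach 24 h. Compounds in ethanol, final 0.01, 0.5, 1.0, 2.0 and 5.0 µg/mL, given in triplicate for 48 h. MTT added for 4 h, formazan dissolved in DMSO, A570 read. Viability is A(test)/A(control)×100, mean ± SEM of 3 experiments. IC50 taken from a linear log dose–response fit.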
For orientation: Tetrazolium dyes change colour on reduction, which living cells bring about.

The test system of series [2] is Rattus norvegicus. Kind of series: Antiandrogenic activity in Sprague-Dawley rat assessed as increase of serum testosterone level at 40 mg/kg, ip equimolar dose of finasteride after 6 hrs by ELISA. Format: functional. In a few lines: (§2)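 Intact male Sprague Dawley rats (200–250 g), 5 per group. Compounds suspended in olive oil:ethanol (95:5), single intraperitoneal dose equimolar to 40 mg/kg finasteride; controls received vehicle alone. Blood taken by cardiac puncture under diethyl ether anaesthesia 6 h after dosing. Serum testosterone measured by competitive ELISA (T-antibody-coated wells, HRP-T conjugate, 4 h at 37 °C, H2O2 substrate 20 min, H2SO4 stop) at 450 nm. Results are mean ± SEM.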

Series [3] has as its system DU-145. Put plainly: Antiproliferative activity against human DU145 cells assessed as growth inhibition at 5 ug/mL after 48 hrs by MTT assay relative to control. It is filed as functional. The following applies: for inhibition of growth at 5 µg/mL: DU-145, 48 h, read-out: GI. In a few lines: as §1
The subject of series [4] is DU-145. Put plainly: Antiproliferative activity against human DU145 cells assessed as growth inhibition at 0.01 ug/mL after 48 hrs by MTT assay relative to control. It is filed as functional. To be noted: for inhibition of growth at 0.01 µg/mL: DU-145, 48 h, read-out: GI. The procedure, abridged: as §1
In series [5] the test system is DU-145. Kind of series: Antiproliferative activity against human DU145 cells assessed as growth inhibition after 48 hrs by MTT assay. Format: functional, cell-based. The following applies: DU-145, 48 h. In a few lines: as §1
For series [6], the system named is DU-145. Kind of series: Antiproliferative activity against human DU145 cells assessed as growth inhibition at 2 ug/mL after 48 hrs by MTT assay relative to control. The following applies: for inhibition of growth at 2 µg/mL: DU-145, 48 h, read-out: GI. It is filed as functional. In a few lines:
as §1

The test system of series [7] is DU-145. Put plainly: Antiproliferative activity against human DU145 cells assessed as growth inhibition at 1 ug/mL after 48 hrs by MTT assay relative to control. Format: functional. To be noted: for inhibition of growth at 1 µg/mL: DU-145, 48 h, read-out: GI. The procedure, abridged: as §1
Series [8] in a line: Cytotoxicity against Balb/C mouse macrophages assessed as cell viability at 5 ug/ml after 24 hrs by MTT assay. Format: cell-based, Macrophage. The following applies: read-out: Activity.
In series [9] the test system is Rattus norvegicus. Put plainly: Antiandrogenic activity in ip dosed Sprague-Dawley rat assessed as increase of serum testosterone level after 6 hrs by ELISA (reference value: 0.742 +/- 0.07 ng/ml). It is filed as functional. The procedure, abridged:
as §2

Series [10] in a line: Cytotoxicity against Balb/C mouse macrophages assessed as cell viability after 24 hrs by MTT assay. Format: cell-based. The following applies: Macrophage.

The source made the active and inactive calls. No cut-off for these calls is given here.

`C[C@]12CC[C@H](OC(=O)c3ccccc3)CC1=CC[C@@H]1[C@@H]2CC[C@]2(C)NC(=O)CC[C@@H]12`: the inhibition of growth at 0.5 µg/mL in the series with DU-145 [1] was 35.7%. The result in the series on Rattus norvegicus [2] was Active. Also, in the series with DU-145 [3], the inhibition of growth at 5 µg/mL came to 63.6%. For the same molecule, the inhibition of growth at 0.01 µg/mL in the series on DU-145 [4] was found to be 28.1%. Besides, the IC50 – broadly, the concentration that gives 50% inhibition – in the series with DU-145 [5] is 9.5 µM. Besides, the inhibition of growth at 2 µg/mL in the series on DU-145 [6] stood at 45%. The inhibition of growth at 1 µg/mL in the series on DU-145 [7] turned out to be 38.8%.
Turning to `COc1ccc(C(=O)O[C@H]2CC[C@@]3(C)C(=CC[C@@H]4[C@@H]3CC[C@]3(C)NC(=O)CC[C@@H]43)C2)cc1`, the inhibition of growth at 0.5 µg/mL in the series on DU-145 [1] was found to be 25.2%. For the same molecule, the Activity with Rattus norvegicus [2] (route intraperitoneal) amounted to 1.05 ng/mL. Besides, in the series on DU-145 [3], the inhibition of growth at 5 µg/mL turned out to be 43%. Moreover, the inhibition of growth at 0.01 µg/mL in the series with DU-145 [4] was determined as 17.4%. Also, the IC50 in the series with DU-145 [5] worked out at 15.1 µM. Moreover, the inhibition of growth at 2 µg/mL with DU-145 [6] was found to be 33.9%. For the same molecule, the inhibition of growth at 1 µg/mL with DU-145 [7] turned out to be 21.3%.
For `C[C@]12CC[C@H](OC(=O)c3ccc(Cl)cc3)CC1=CC[C@@H]1[C@@H]2CC[C@]2(C)NC(=O)CC[C@@H]12`, the inhibition of growth at 0.5 µg/mL in the series on DU-145 [1] stood at 27.9%. Further, in series [8], the viability at 24 h, 5 ug/ml was 6%. In the series on Rattus norvegicus [2], the outcome was Active. Further, the inhibition of growth at 5 µg/mL with DU-145 [3] turned out to be 67.6%. Further, the inhibition of growth at 0.01 µg/mL in the series with DU-145 [4] was determined as 19%. Besides, in the series with DU-145 [5], the IC50 stood at 8.3 µM. Besides, in the series on DU-145 [6], the inhibition of growth at 2 µg/mL came out at 49.4%. Besides, the inhibition of growth at 1 µg/mL with DU-145 [7] turned out to be 42.2%.
Consider `C[C@]12CC[C@H](OC(=O)COc3ccccc3)CC1=CC[C@@H]1[C@@H]2CC[C@]2(C)NC(=O)CC[C@@H]12`, for which the “growth inhibition (GI)” value in the series on DU-145 [1], in the series on DU-145 [3], in the series with DU-145 [4], with DU-145 [6] and with DU-145 [7] was “inactive” throughout. Further, in the series with Rattus norvegicus [2], the result was Active.
For `C[C@]12CC[C@H](OC(=O)CCl)CC1=CC[C@@H]1[C@@H]2CC[C@]2(C)NC(=O)CC[C@@H]12`, the “growth inhibition (GI)” value in the series with DU-145 [1], with DU-145 [3], in the series on DU-145 [4], in the series with DU-145 [6] and with DU-145 [7] was “inactive” in each case. In addition, the viability at 24 h, 5 ug/ml in [8] stood at 6%. For the same molecule, the Activity in the series on Rattus norvegicus [2] (route intraperitoneal) came to 0.82 ng/mL.
With `C[C@]12CC[C@H](O)CC1=CC[C@@H]1[C@@H]2CC[C@]2(C)NC(=O)CC[C@@H]12`, the “growth inhibition (GI)” value in the series on DU-145 [1], in the series with DU-145 [3], in the series with DU-145 [4], in the series with DU-145 [6] and in the series on DU-145 [7] was “inactive” throughout. Also, the outcome in the series on Rattus norvegicus [2] was Active.
For the molecule `CC(C)(C)NC(=O)[C@H]1CC[C@H]2[C@@H]3CC[C@H]4NC(=O)C=C[C@]4(C)[C@H]3CC[C@]12C` [FINASTERIDE], the inhibition of growth at 0.5 µg/mL in the series on DU-145 [1] came out at 8.83%. In addition, the Activity in the series on Rattus norvegicus [9] came out at 1.26 ng/mL. In addition, in the series with DU-145 [3], the inhibition of growth at 5 µg/mL amounted to 78.5%. Besides, the inhibition of growth at 0.01 µg/mL in the series on DU-145 [4] stood at 5%. For the same molecule, the IC50 in the series with DU-145 [5] was found to be 3.9 µM. Moreover, the inhibition of growth at 2 µg/mL with DU-145 [6] is 36%. In addition, the inhibition of growth at 1 µg/mL in the series on DU-145 [7] is 16.5%.
For `C[C@]12CC[C@H](OC(=O)c3ccc(O)cc3)CC1=CC[C@@H]1[C@@H]2CC[C@]2(C)NC(=O)CC[C@@H]12`, the inhibition of growth at 0.5 µg/mL with DU-145 [1] was found to be 51.4%. Also, in the series on Rattus norvegicus [2], the outcome was Active. In addition, the inhibition of growth at 5 µg/mL in the series on DU-145 [3] was found to be 69.5%. In the series on DU-145 [4], the inhibition of growth at 0.01 µg/mL was 30.7%. Moreover, the IC50 in the series with DU-145 [5] was found to be 5.7 µM. The inhibition of growth at 2 µg/mL with DU-145 [6] came out at 65.6%. For the same molecule, the inhibition of growth at 1 µg/mL in the series on DU-145 [7] was 59.2%.
As for `C[C@]12CC[C@H](OC(=O)Cc3ccccc3)CC1=CC[C@@H]1[C@@H]2CC[C@]2(C)NC(=O)CC[C@@H]12`, the “growth inhibition (GI)” value in the series with DU-145 [1], in the series on DU-145 [4] and in the series on DU-145 [7] was “inactive” in each case. In addition, in the series with Rattus norvegicus [2], the outcome was Active. The inhibition of growth at 5 µg/mL in the series on DU-145 [3] was 73.1%. In the series on DU-145 [5], the IC50 is 7.1 µM. The inhibition of growth at 2 µg/mL in the series on DU-145 [6] worked out at 48.3%. Further, the LC50 – broadly, the concentration that kills 50% of the test population – in series [10] came out at 26 µM.
Turning to `C[C@]12CC[C@H](OC(=O)c3ccc(N)cc3)CC1=CC[C@@H]1[C@@H]2CC[C@]2(C)NC(=O)CC[C@@H]12`, the inhibition of growth at 0.5 µg/mL in the series with DU-145 [1] stood at 43.4%. Moreover, the result with Rattus norvegicus [2] was Active. In addition, the inhibition of growth at 5 µg/mL with DU-145 [3] turned out to be 82.4%. Also, the inhibition of growth at 0.01 µg/mL in the series on DU-145 [4] was 30.5%. The IC50 with DU-145 [5] amounted to 7.1 µM. The inhibition of growth at 2 µg/mL in the series with DU-145 [6] is 48%. For the same molecule, the inhibition of growth at 1 µg/mL with DU-145 [7] worked out at 45%.
Regarding `Cc1ccc(C(=O)O[C@H]2CC[C@@]3(C)C(=CC[C@@H]4[C@@H]3CC[C@]3(C)NC(=O)CC[C@@H]43)C2)cc1`, the inhibition of growth at 0.5 µg/mL with DU-145 [1] worked out at 29.5%. Moreover, the outcome in the series on Rattus norvegicus [2] was Active. The inhibition of growth at 5 µg/mL with DU-145 [3] was determined as 77%. Also, the inhibition of growth at 0.01 µg/mL in the series on DU-145 [4] came out at 21.6%. Besides, the IC50 in the series with DU-145 [5] amounted to 7.5 µM. Also, the inhibition of growth at 2 µg/mL with DU-145 [6] was determined as 68.1%. In addition, the inhibition of growth at 1 µg/mL with DU-145 [7] is 40.7%.
With `C[C@]12CC[C@H](OC(=O)c3ccc([N+](=O)[O-])cc3)CC1=CC[C@@H]1[C@@H]2CC[C@]2(C)NC(=O)CC[C@@H]12`, the inhibition of growth at 0.5 µg/mL in the series on DU-145 [1] came out at 41.4%. Moreover, in the series on Rattus norvegicus [2], the outcome was Active. In addition, the inhibition of growth at 5 µg/mL in the series with DU-145 [3] came to 88.9%. The inhibition of growth at 0.01 µg/mL in the series with DU-145 [4] was determined as 33.9%. In the series on DU-145 [5], the IC50 is 5.2 µM. The inhibition of growth at 2 µg/mL in the series on DU-145 [6] is 73.5%. In addition, the inhibition of growth at 1 µg/mL in the series with DU-145 [7] is 57.9%.

Source of the values: ChEMBL document CHEMBL1165859, “Synthesis, antiproliferative, acute toxicity and assessment of antiandrogenic activities of some newly synthesized steroidal lactams” (Eur J Med Chem, 2010).
